Assay results from different studies.
Protocols differ between the studies behind these lines. Values after ≈ are worked out from the molar mass of the structure shown.
Organism: Nakaseomyces glabratus

C[C@@H]1[C@H](O)[C@@H](C)/C=C/C=C/C=C/C=C/C=C/C=C/C=C/[C@H](O[C@@H]2O[C@H](C)[C@@H](O)[C@H](N)[C@@H]2O)C[C@@H]2O[C@](O)(C[C@@H](O)C[C@@H](O)[C@H](O)CC[C@@H](O)C[C@@H](O)CC(=O)O[C@H]1C)C[C@H](O)[C@H]2C(=O)O
IC50 (microbial growth; ATCC90030): 0.31 µg/mL (≈ 0.335 µM)

CN1CCNCC1
MIC (microbial growth; broth dilution; ATCC2001; 48 h): > 31.3 µg/mL

CCCCCOc1c(OC)cc(NC(C)CCCNC(=O)C(N)CC(C)C)c2nc(C(C)(C)C)ccc12 (stereo not shown)
IC50 (microbial growth; ATCC90030): 11.3 µg/mL (≈ 22 µM)

CCCCCN1CCNCC1
MIC (microbial growth; broth dilution; ATCC2001; 48 h): > 31.3 µg/mL

CCOC(=O)c1nc2ccccc2c(=O)n1Cc1cn(-c2ccccc2)nn1
IC50 (microbial growth; broth dilution; ATCC90030; 24 h): 182 µg/mL (≈ 484 µM)

C=CCCCCCCCCCCCC(O)CC(O)CO (stereo not shown)
IC50 (microbial growth; broth dilution; ATCC90030): > 200 µg/mL

CCCCCCOc1c(OC)cc(NC(C)CCCN)c2nc(C(C)(C)C)cc(C)c12 (stereo not shown)
MFC (microbial killing; ATCC90030): 20 µg/mL (≈ 46.5 µM)

CC[C@H](C)C[C@H](C)CCCCCCCCC(=O)N[C@H]1C[C@@H](O)[C@@H](NCCN)NC(=O)[C@@H]2[C@@H](O)CCN2C(=O)[C@H]([C@H](O)CCN)NC(=O)[C@H]([C@H](O)[C@@H](O)c2ccc(O)cc2)NC(=O)[C@@H]2C[C@@H](O)CN2C(=O)[C@H]([C@@H](C)O)NC1=O
MIC (microbial growth; broth dilution; ATCC2001; 48 h): 0.06 µg/mL (≈ 0.0549 µM)

CCOC(=O)c1nc2ccccc2c(=O)n1Cc1cn(-c2cccc(Cl)c2)nn1
IC50 (microbial growth; broth dilution; ATCC90030; 24 h): 58.2 µg/mL (≈ 142 µM)

CCCCCCCCCCN1CCN(CC(O)(Cn2cncn2)c2ccc(Cl)cc2Cl)CC1 (stereo not shown)
MIC (microbial growth; broth dilution; ATCC2001; 48 h): 0.975 µg/mL (≈ 1.96 µM)

C[C@@H]1[C@H](O)[C@@H](C)/C=C/C=C/C=C/C=C/C=C/C=C/C=C/[C@H](O[C@@H]2O[C@H](C)[C@@H](O)[C@H](N)[C@@H]2O)C[C@@H]2O[C@](O)(C[C@@H](O)C[C@@H](O)[C@H](O)CC[C@@H](O)C[C@@H](O)CC(=O)O[C@H]1C)C[C@H](O)[C@H]2C(=O)O
MFC (microbial killing; ATCC90030): 0.63 µg/mL (≈ 0.682 µM)

CCOC(=O)c1nc2ccccc2c(=O)n1Cc1cn(-c2ccccc2F)nn1
IC50 (microbial growth; broth dilution; ATCC90030; 24 h): 245 µg/mL (≈ 622 µM)

OC(Cn1cncn1)(Cn1cncn1)c1ccc(F)cc1F
MIC90 (microbial growth; broth dilution; 24 h): 16 µg/mL (≈ 52.2 µM)

CCCCCCCCCCCCN1CCNCC1
MIC (microbial growth; broth dilution; ATCC2001; 48 h): 1.95 µg/mL (≈ 7.66 µM)

CCOC(=O)c1nc2ccccc2c(=O)n1Cc1cn(-c2cccc([N+](=O)[O-])c2)nn1
IC50 (microbial growth; broth dilution; ATCC90030; 24 h): 354 µg/mL (≈ 842 µM)

CCCCCCOc1c(OC)cc(NC(C)CCCN)c2nc(C(C)(C)C)ccc12 (stereo not shown)
MFC (microbial killing; ATCC90030): 20 µg/mL (≈ 48.1 µM)

OC(Cn1cncn1)(Cn1cncn1)c1ccc(F)cc1F
MFC (microbial killing; ATCC2001): > 64 µg/mL

CCCCCCCCCCCCCCN1CCN(CC(O)(Cn2cncn2)c2ccc(F)cc2F)CC1 (stereo not shown)
MIC (microbial growth; broth dilution; ATCC2001; 48 h): > 31.3 µg/mL

COc1cc(C(C)(C)C#Cc2c(C)nc(N)nc2N)cc(OC)c1OC
MIC (microbial growth; resazurin): 178 µg/mL (≈ 499 µM)

Cc1cccc(-n2cc(Cn3c(C(=O)O)nc4ccccc4c3=O)nn2)c1
IC50 (microbial growth; broth dilution; ATCC90030; 24 h): 245 µg/mL (≈ 677 µM)

CCCCCCCCCCCCN1CCN(CC(O)(Cn2cncn2)c2ccc(Cl)cc2Cl)CC1 (stereo not shown)
MIC (microbial growth; broth dilution; ATCC2001; 48 h): 0.975 µg/mL (≈ 1.86 µM)

CCOC(=O)c1nc2ccccc2c(=O)n1Cc1cn(-c2ccccc2[N+](=O)[O-])nn1
IC50 (microbial growth; broth dilution; ATCC90030; 24 h): 272 µg/mL (≈ 648 µM)

CCCCCOc1c(OC)cc(NC(C)CCCNC(=O)C(N)CCCNC(=N)N)c2nc(C(C)(C)C)ccc12 (stereo not shown)
IC50 (microbial growth; ATCC90030): 19.1 µg/mL (≈ 34.2 µM)

O=C(O)c1nc2ccccc2c(=O)n1Cc1cn(-c2cccc([N+](=O)[O-])c2)nn1
IC50 (microbial growth; broth dilution; ATCC90030; 24 h): 487 µg/mL (≈ 1240 µM)

CCCCCCOc1c(OC)cc(NC(C)CCCNC(=O)C(N)Cc2cnc[nH]2)c2nc(C(C)(C)C)ccc12 (stereo not shown)
MIC (microbial growth; broth dilution; ATCC90030): 20 µg/mL (≈ 36.2 µM)

CCCCCN1CCN(CC(O)(Cn2cncn2)c2ccc(F)cc2F)CC1 (stereo not shown)
MIC (microbial growth; broth dilution; ATCC2001; 48 h): > 31.3 µg/mL

O=C(O)c1nc2ccccc2c(=O)n1Cc1cn(-c2cccc(F)c2)nn1
IC50 (microbial growth; broth dilution; ATCC90030; 24 h): 262 µg/mL (≈ 717 µM)

CCCCCCCCOc1c(OC)cc(NC(C)CCCN)c2nc(C(C)(C)C)ccc12 (stereo not shown)
IC50 (microbial growth; ATCC90030): 6.19 µg/mL (≈ 14 µM)
